The text below walks through data of ChEMBL document CHEMBL3414496, “Synthesis and biological evaluation of novel 2-heteroarylimino-1,3-thiazolidin-4-ones as potential anti-tumor agents” (Eur J Med Chem, 2015).

What all share (type): functional
Test [1] deals with HT-29. The test can be described thus: Induction of GCL expression in human HT-29 cells at 1.5 uM after 24 hrs by Western blotting method. The procedure, abridged: (§1)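 HT29 whole-cell lysates in Hepes/KOH pH 7.5 with EDTA, KCl, NP40, DTT, protease inhibitors; 50 µg protein on 10–15% SDS-PAGE, nitrocellulose, overnight 4°C primary antibody (GCL 1:500, HO-1 1:1000), HRP secondary, chemiluminescence. Bands normalized to GAPDH (1:10 000), DMSO ratio set at 1.00; representative of three independent experiments.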

In test [2] the test system is HT-29. The test can be described thus: Induction of HO1 expression in human HT-29 cells at 10 uM after 4 hrs by Western blotting method. The procedure, abridged:
as §1
On the technique in general: A western blot detects proteins with antibodies after separation by electrophoresis.

The subject of test [3] is HT-29. In words: Induction of NQO1 expression in human HT-29 cells at 10 uM after 2 hrs by Western blotting method. The procedure, abridged:
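Whole-cell lysates from treated HT29 cells in pH 7.5 Hepes/KOH buffer with EDTA, KCl, Igepal, DTT and protease inhibitors. 50 µg protein run on 10-15% SDS-PAGE and transferred to nitrocellulose. Probed overnight at 4°C with anti-HO-1 (1:1 000), anti-NQO1 (1:1 000) or anti-GCL (1:500), then HRP secondary for 45 min and chemiluminescence. Bands normalized to GAPDH (1:10 000), with the DMSO ratio set to 1.00. Representative of three experiments.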

The subject of test [4] is HT-29. In words: Induction of HO1 expression in human HT-29 cells at 6.4 uM after 6 hrs by Western blotting method. The procedure, abridged:
as §1

Test [5] deals with HT-29. The test can be described thus: Induction of GCL expression in human HT-29 cells at 6.4 uM after 4 hrs by Western blotting method. The procedure, abridged:
as §1

Structures are written as SMILES.

Regarding `CN(C)c1ccc(/C=C2\S/C(=N\c3csc(-c4ccc(Cl)cc4)c3)NC2=O)cc1`, the “fold change (FC)” value in the test on HT-29 [1] is recorded as 1.52. For the molecule `COc1ccc(/C=C2\S/C(=N\c3csc(-c4ccc(Cl)cc4)c3)NC2=O)cc1OC`, the “fold change (FC)” value in the test on HT-29 [2] worked out at 1; in the test with HT-29 [3], 1.04. `Cc1ccc(/C=C2\S/C(=N\c3csc(-c4ccc(Cl)cc4)c3)NC2=O)cc1`: the “fold change (FC)” value in the test on HT-29 [4] is 1; with HT-29 [5] it was 2.54.
